CYP2C19 inhib: blocks human cytochrome P450 2C19; inhibition, % at 5 µM; CYP2C19 Supersomes, luciferin-H EGE luminescence, 30 min; P33261; hit rate 21% among 96,000;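 active = CYP2C19 inhibition above a set limit at 5 µM in the primary screen, cut at about 50% in these data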;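 note: plate controls were negative control wells for no effect and 2.5 mM tranylcypromine positive control for full effect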
CYP2C9 act: increases human cytochrome P450 2C9 activity; P11712; recombinant CYP2C9, luciferin-H conversion, luminescence; stronger effect = higher value; factor 1 = untreated enzyme, 0 = blocked; activation factor at 5 µM; hit rate 1.4% among 96,000;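 active = activation factor of 2 or more for CYP2C9 at a 5 µM dose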;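 note: 0 = sulfaphenazole-blocked wells and 1 = vehicle-only wells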
CYP2C19 act: increases human CYP2C19 enzyme activity | P33261 | recombinant CYP2C19, luciferin-H EGE luminescence; stronger effect = higher value; 0 = fully inhibited enzyme, 1 = untreated enzyme | activation factor at 5 µM | 96,000 tested, under 10 active | AID 1025;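 active = activation factor of at least 2 at 5 µM in the primary screen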;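 note: 0 = wells with 2.5 mM tranylcypromine and 1 = vehicle-only wells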
CYP2C9 inhib: human CYP2C9 inhibition | P11712 | CYP2C9 Supersomes, luciferin-H conversion, luminescence | inhibition, % at 5 µM | hit rate 20% among 96,000;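 active = blocking of liver enzyme CYP2C9 beyond about 50% at 5 µM, limit read from the data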
Cav3 T inh: inhibitors of human Cav3.2 T-type calcium channel; B-score at 10 µM; hit rate 4% among 100,000; O95180; Cav3.2-expressing cells, Fluo-4 calcium fluorescence FDSS; stronger effect = lower value;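 active = single-dose well whose peak fluorescence ratio is a statistical outlier from its plate by either plate-standardised score or position-corrected B-score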
HIV Rev-RRE inh: HIV Rev-RRE protein-RNA interaction inhibition; P05866; Rev peptide-RRE RNA binding, FRET; inhibition, % at 8 µM; hit rate 0.79% among 97,000;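 active = inhibition above the screen-wide mean plus 3 SD, cut at about 35% in these data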;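 note: 0% = median DMSO wells and 100% = median Neomycin B control wells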
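Test system – labelled RRE RNA duplex and labelled Rev peptide · Signal – fluorescein-to-Cy5 FRET, 480 nm excitation · Evaluation – % inhibition of FRET ratio versus controls · Benchmarks – DMSO low control, neomycin B high control · Incubation – 5 min RNA-compound premix plus 15 min binding step, 25 °C · Medium – HEPES pH 7.5 salt buffer with EDTA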
* marks the source's active call; other numbers are inactive results. A selection: hits, their analogues and other compounds. The true share with any hit is near 27%.

What do the screens show for `O=C(CCC1COc2ccccc2O1)Nc1ccccn1` (stereo unspecified)?
CYP2C19 inhib: 44; CYP2C9 act: 1; CYP2C19 act: 0.6; CYP2C9 inhib: 1; Cav3 T inh: -1.1; HIV Rev-RRE inh: 5

Results for C=CCNC(=O)c1onc(CSc2ccc(Cl)cc2)c1C(=O)O ?
CYP2C19 inhib: 24; CYP2C9 act: 0.3; CYP2C19 act: 0.8; CYP2C9 inhib: 73*; Cav3 T inh: -0.00045; HIV Rev-RRE inh: 5

Results for C/C(Nc1cccc(F)c1)=C(/C#N)C(N)=O ?
CYP2C19 inhib: 28; CYP2C9 act: 0.3; CYP2C19 act: 0.7; CYP2C9 inhib: 68*; Cav3 T inh: 0.55; HIV Rev-RRE inh: -1

What do the screens show for `C=CCNS(=O)(=O)c1ccc2nsnc2c1`?
CYP2C19 inhib: 23; CYP2C9 act: 0.9; CYP2C19 act: 0.8; CYP2C9 inhib: 14; Cav3 T inh: 0.7

Results for CCS(=O)(=O)N1CCN(c2ccccc2F)CC1 ?
CYP2C19 inhib: 50*; CYP2C9 act: 0.1; CYP2C19 act: 0.5; CYP2C9 inhib: 90*; HIV Rev-RRE inh: -1

What do the screens show for `O=C(Nc1ccc(Br)cc1)C1CC=CCC1C(=O)OCC1CCCO1` (stereo unspecified)?
CYP2C19 inhib: 51*; CYP2C9 act: 0.9; CYP2C19 act: 0.5; CYP2C9 inhib: 10; Cav3 T inh: 0.023; HIV Rev-RRE inh: 10

What do the screens show for `Cc1ccnc(NC(=O)Nc2cccc(F)c2)c1`?
CYP2C19 inhib: 33; CYP2C9 act: 0.8; CYP2C19 act: 0.7; CYP2C9 inhib: 16; HIV Rev-RRE inh: 4

How did Cc1ccc(C(C)C)cc1C(=O)CC1(O)C(=O)N(C)c2ccccc21 (stereo unspecified) do in these assays?
CYP2C19 inhib: 66*; CYP2C9 act: 0.4; CYP2C19 act: 0.3; CYP2C9 inhib: 59*; Cav3 T inh: -1.1; HIV Rev-RRE inh: 6

Results for O=C(Cc1ccc2cccnc2c1)c1ccc(O)cc1O ?
CYP2C19 inhib: 39; CYP2C9 act: 0.7; CYP2C19 act: 0.6; CYP2C9 inhib: 25; Cav3 T inh: -0.32; HIV Rev-RRE inh: 9

Results for COCCn1nnnc1C(CC(C)C)N1CCN(c2ccccc2)CC1 (stereo unspecified) ?
Cav3 T inh: -1.2; HIV Rev-RRE inh: -1

What do the screens show for `O=C(CC1C(=O)N(c2ccc(Cl)cc2)C(=S)N1CCc1ccncc1)Nc1ccc(F)cc1` (stereo unspecified)?
CYP2C19 inhib: 85*; CYP2C9 act: 0; CYP2C19 act: 0.2; CYP2C9 inhib: 95*; Cav3 T inh: 0.66; HIV Rev-RRE inh: 11

Results for COCCn1nnnc1C(c1cc2ccc(C)cc2[nH]c1=O)N(Cc1ccco1)Cc1cccs1 (stereo unspecified) ?
CYP2C19 inhib: 47; CYP2C9 act: 0.3; CYP2C19 act: 0.5; CYP2C9 inhib: 70*; Cav3 T inh: -2; HIV Rev-RRE inh: 4

How did O=C1c2cccnc2C(Nc2ccc(S(=O)(=O)N3CCCCC3)cc2)N1Cc1ccccc1 (stereo unspecified) do in these assays?
CYP2C19 inhib: 13; CYP2C9 act: 0.7; CYP2C19 act: 0.9; CYP2C9 inhib: 33; Cav3 T inh: 0.37; HIV Rev-RRE inh: 10

What do the screens show for `C=CCN1CCN(c2ccncc2S(=O)(=O)N2CCOCC2)CC1`?
CYP2C19 inhib: -3; CYP2C9 act: 1; CYP2C19 act: 1; CYP2C9 inhib: 0; Cav3 T inh: 1.2; HIV Rev-RRE inh: 4

What do the screens show for `O=S(=O)(NCC(c1cccnc1)N1CCN(c2ccc(F)cc2)CC1)c1cccs1` (stereo unspecified)?
CYP2C19 inhib: 88*; CYP2C9 act: 0.4; CYP2C19 act: 0.1; CYP2C9 inhib: 58*; Cav3 T inh: 1.1

Results for CC(C)CNC(=O)CCc1c[nH]c2ccccc12 ?
CYP2C19 inhib: 84*; CYP2C9 act: 1.5; CYP2C19 act: 0.2; CYP2C9 inhib: -48; Cav3 T inh: 1.3; HIV Rev-RRE inh: -2

What do the screens show for `CCSc1nnc(NC(=O)COc2cccc3ccccc23)s1`?
CYP2C19 inhib: 22; CYP2C9 act: 0.4; CYP2C19 act: 0.8; CYP2C9 inhib: 57*; Cav3 T inh: -1.4; HIV Rev-RRE inh: 6

What do the screens show for `O=C(COc1ncnc2ccccc12)c1ccc2c(c1)OCCO2`?
CYP2C19 inhib: -11; CYP2C9 act: 1; CYP2C19 act: 1.1; CYP2C9 inhib: 0; Cav3 T inh: -0.45; HIV Rev-RRE inh: 3

Screening data: PubChem, several laboratories
